ChEMBL document CHEMBL1125735, “trans-hexahydroindolo[4,3-ab]phenanthridines ("benzergolines"), the first structural class of potent and selective dopamine D1 receptor agonists lacking a catechol group” (1991)

Experiments:
[1] = target: D(2) dopamine receptor (Rattus norvegicus) (UniProt P61169); test: Percent of maximal inhibition by change of S2/S1 versus control at 1 uM for the cetylcholine (ACh) release as a model for Dopamine D2 receptor activation.; format: functional; design: scale not given: the % may be the effect or the level left
D(2) dopamine receptor (Rattus norvegicus), sequence (P61169 whole entry): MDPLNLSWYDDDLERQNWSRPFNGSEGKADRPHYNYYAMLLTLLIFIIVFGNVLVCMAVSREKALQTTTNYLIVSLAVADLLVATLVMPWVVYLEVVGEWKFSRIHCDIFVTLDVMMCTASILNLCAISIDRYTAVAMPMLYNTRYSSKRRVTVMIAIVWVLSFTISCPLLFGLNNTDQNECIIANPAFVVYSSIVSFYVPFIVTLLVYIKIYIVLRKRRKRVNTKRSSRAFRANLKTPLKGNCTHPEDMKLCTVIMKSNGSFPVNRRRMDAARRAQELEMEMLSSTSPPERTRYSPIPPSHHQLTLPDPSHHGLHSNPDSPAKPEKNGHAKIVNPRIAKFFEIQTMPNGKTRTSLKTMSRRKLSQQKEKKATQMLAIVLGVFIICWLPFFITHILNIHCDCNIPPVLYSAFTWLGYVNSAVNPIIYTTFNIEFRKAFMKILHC
Outline: (§1)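 Electrically evoked acetylcholine release measured in rat striatal slices.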

Bos taurus = organism: Bos taurus; test: Percent of maximal effect of 125 uM Dopamine in the adenylate cyclase assay.; format: functional
Outline: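 Dopamine-sensitive adenylate cyclase assay run on bovine retina tissue.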

[2] = target: D(2) dopamine receptor (Rattus norvegicus) (UniProt P61169); test: Percent of maximal inhibition by change of S2/S1 versus control at 1 uM for the acetylcholine (ACh) release as a model for Dopamine D2 receptor activation.; format: functional; design: scale not given: the % may be the effect or the level left; outline: as §1
[3] = test system: Dopamine D1 receptor (Bos taurus); test: Compound was evaluated for its potency to Dopamine D1 stimulating effect in the adenylate cyclase assay.
[4] = target: D(2) dopamine receptor (Rattus norvegicus) (UniProt P61169); test: Compound was evaluated for its potency to inhibit electrically evoked acetylcholine (ACh) release as a model for Dopamine D2 receptor activation.; format: functional; outline: as §1
[5] = target: D(2) dopamine receptor (Rattus norvegicus) (UniProt P61169); settings: 1 uM

Row | SMILES | Control [1] [%] | Relative activity (Bos taurus) [%] | Control [2] [%] | pD2 [3] | pD2 [4] | Control [5] [%]
1 | CN1Cc2ccccc2[C@H]2c3cccc4c3C(CN4)C[C@H]21 (stereo not given in full) | 0 | 0 |  |  |  | 
2 | CN1Cc2ccccc2[C@H]2c3cccc4[nH]cc(c34)C[C@H]21 |  | 57 | 0 | 6.1 |  | 
3 | CCCCN1Cc2ccccc2[C@H]2c3cccc4[nH]cc(c34)C[C@H]21 | 0 | 0 |  |  |  | 
4 | CCN1Cc2ccccc2[C@H]2c3cccc4[nH]cc(c34)C[C@H]21 |  | 72 | 0 | 6 |  | 
5 | Oc1cc2c(cc1O)C(c1ccccc1)CNCC2 (stereo not given) [SKF-38393] | 0 | 58 |  | 6.6 |  | 
6 | c1ccc2c(c1)CN[C@@H]1Cc3c[nH]c4cccc(c34)[C@H]21 |  | 82 | 0 | 6.3 |  | 
7 | Oc1ccc([C@@H]2CNCc3ccccc32)cc1O | 0 | 86 |  | 6 |  | 
8 | CN1CCc2cccc3c2[C@H]1Cc1ccc(O)c(O)c1-3 [APOMORPHINE] |  | 38 |  | 6.2 | 7.5 | 85
9 | CN1CCC[C@H]2c3cccc4[nH]cc(c34)C[C@H]21 | 30 | 24 |  | 5.2 | 7.5 | 
10 | CCCN1Cc2ccccc2[C@H]2c3cccc4[nH]cc(c34)C[C@H]21 |  | 55 | 0 | 5.7 |  | 
